Data reported in ChEMBL document CHEMBL1127648, “Synthesis of 2-piperazinylbenzothiazole and 2-piperazinylbenzoxazole derivatives with 5-HT3 antagonist and 5-HT4 agonist properties” (J Med Chem, 1994).

Key:
Rattus norvegicus [1] = test: The compound was evaluated for the percentage increase in gastric emptying for a dose of 7.5 mg/kg perorally in rat; assay type: functional, Stomach; details: route oral
Outline: (§1)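 Wistar rats (160 ± 10 g) fasted overnight, dosed orally with vehicle or compound. After 60 min, gavage with 40 steel spheroids (1 mm) in 2 mL 3% carboxymethylcellulose. Killed by CO2 60 min later; spheroids left in the stomach were counted. Emptying is expressed as a percentage of paired controls.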

Rattus norvegicus [2] = organism: Rattus norvegicus; test: The compound was evaluated for the value in rat isolated esophageal tunica muscularis mucose in rat; assay type: functional
Outline: (§2)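 Inner smooth-muscle tube of rat oesophagus (external muscularis propria removed), held in Tyrode's solution at 37 °C, pH 7.4, aerated 95% O2/5% CO2, under 250 mg tension, equilibrated 60 min. Relaxation of carbachol-induced contraction measured from agonist concentration-effect curves. Means of 8 experiments (24 for 5-HT).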

Rattus norvegicus [3] = test: The compound was evaluated for the percentage increase in gastric emptying for a dose of 10 mg/kg perorally in rat; assay type: functional, Stomach; details: route oral; outline: as §1
Cavia porcellus [4] = organism: Cavia porcellus; test: The compound was evaluated for the pA2 value that was estimated using 2-methyl-5-HT in five to seven different tissues in guinea pig ileum; assay type: functional; details: read-out: pA2 (converted)
Outline: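 Guinea pig ileum in oxygenated physiological solution with 1 μM methysergide at 37 °C, isometric contractions at 0.5 g tension.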

Rattus norvegicus [5] = test: The compound was evaluated for the percentage increase in gastric emptying for a dose of 5 mg/kg perorally in rat; assay type: functional, Stomach; details: route oral; outline: as §1
Rattus norvegicus [6] = organism: Rattus norvegicus; test: The compound was evaluated for the intrinsic activity in rat isolated esophageal tunica muscularis mucose; assay type: functional; outline: as §2
Cavia porcellus [7] = organism: Cavia porcellus; test: The compound was evaluated for the percentage inhibition in guinea pig ileum stimulated with 10 uM 5-HT and tested at fixed concentration of 10 uM; assay type: functional
Outline: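 Guinea pig ileum in oxygenated physiological solution with 1 μM methysergide at 37 °C, isometric recording, 0.5 g resting tension. Response to 10 μM 5-HT set as 100%. After 30 min incubation with compound at 10 μM, 5-HT was re-added; response expressed as % of the previous 5-HT response.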

[8] = biological target: T1, Serotonin 1 (5-HT1) receptor (Rattus norvegicus, UniProt P28564+P30940+P19327+P28565); test: Binding affinity towards 5-hydroxytryptamine 1 receptor using [3H]5-HT as radioligand; assay type: protein assay
Outline: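 Rat cortex homogenized in 50 mM Tris-HCl and preincubated at 37 °C for 10 min. Membranes were resuspended with 0.1% ascorbic acid and 10 μM pargyline. Incubated with 0.3 nM [3H]-5-HT and varying test concentrations at 37 °C for 10 min, then filtered and counted by scintillation. IC50 is the mean of 4–6 experiments.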

[9] = biological target: T2, Serotonin 3 (5-HT3) receptor (Rattus norvegicus, UniProt P35563+Q9JJ16); test: Inhibition of [3H]BRL-43694 binding to rat 5-hydroxytryptamine 3 receptor; assay type: protein-complex assay
T2 sequence (P35563 whole entry): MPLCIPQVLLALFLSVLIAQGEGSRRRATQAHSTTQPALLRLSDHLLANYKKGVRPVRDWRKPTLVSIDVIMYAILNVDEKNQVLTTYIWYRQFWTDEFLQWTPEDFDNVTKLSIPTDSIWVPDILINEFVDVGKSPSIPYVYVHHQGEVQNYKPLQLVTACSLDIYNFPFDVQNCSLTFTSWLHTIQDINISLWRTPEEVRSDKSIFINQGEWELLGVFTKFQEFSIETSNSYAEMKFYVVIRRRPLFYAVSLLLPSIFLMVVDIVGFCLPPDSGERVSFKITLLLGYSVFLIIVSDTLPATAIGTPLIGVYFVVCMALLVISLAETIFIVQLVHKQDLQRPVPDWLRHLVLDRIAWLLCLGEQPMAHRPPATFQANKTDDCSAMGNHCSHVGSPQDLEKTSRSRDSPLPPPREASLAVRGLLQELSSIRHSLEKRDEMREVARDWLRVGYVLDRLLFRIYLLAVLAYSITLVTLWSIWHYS
T2 sequence (Q9JJ16 whole entry): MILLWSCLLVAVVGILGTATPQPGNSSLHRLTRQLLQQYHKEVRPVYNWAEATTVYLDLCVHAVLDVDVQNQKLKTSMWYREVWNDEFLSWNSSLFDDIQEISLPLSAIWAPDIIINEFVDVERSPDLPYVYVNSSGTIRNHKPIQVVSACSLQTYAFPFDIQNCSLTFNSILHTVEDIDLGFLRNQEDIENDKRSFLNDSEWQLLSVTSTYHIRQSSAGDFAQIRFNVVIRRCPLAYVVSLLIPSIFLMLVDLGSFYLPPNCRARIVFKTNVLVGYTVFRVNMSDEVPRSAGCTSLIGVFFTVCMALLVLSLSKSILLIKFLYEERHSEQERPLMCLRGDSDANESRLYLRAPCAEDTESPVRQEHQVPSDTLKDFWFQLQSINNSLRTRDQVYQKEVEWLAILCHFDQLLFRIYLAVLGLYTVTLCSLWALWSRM

Rattus norvegicus [10] = organism: Rattus norvegicus; test: The compound was evaluated for the percentage inhibition in rat aorta stimulated with 30 uM 5-HT and tested at fixed concentration of 10 uM; assay type: functional
D(2) dopamine receptor = D(2) dopamine receptor (Rattus norvegicus, UniProt P61169); test: Displacement of [3H]spiroperidol from D2 dopamine receptor
Sequence of D(2) dopamine receptor (P61169 whole entry): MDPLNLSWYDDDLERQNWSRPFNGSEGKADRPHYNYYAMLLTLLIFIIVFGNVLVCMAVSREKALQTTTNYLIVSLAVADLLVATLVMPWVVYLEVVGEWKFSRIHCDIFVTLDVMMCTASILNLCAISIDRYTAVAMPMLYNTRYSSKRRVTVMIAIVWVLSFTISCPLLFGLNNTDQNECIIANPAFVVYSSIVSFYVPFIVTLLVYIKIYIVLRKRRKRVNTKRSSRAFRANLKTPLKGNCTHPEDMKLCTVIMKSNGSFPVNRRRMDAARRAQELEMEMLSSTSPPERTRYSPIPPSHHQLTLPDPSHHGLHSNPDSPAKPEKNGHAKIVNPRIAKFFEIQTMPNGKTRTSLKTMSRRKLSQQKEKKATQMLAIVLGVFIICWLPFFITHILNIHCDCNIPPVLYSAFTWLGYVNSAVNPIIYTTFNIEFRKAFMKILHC

[11] = The compound was evaluated for equipotent concentration ratio (ECR). whereECR = IC40 test agonist / IC40 5-HT; assay type: functional
Outline: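 Rat oesophageal tunica muscularis mucosae precontracted with carbachol. Two concentration-effect curves were run in the same strip, first to 5-HT and then to 5-HT or the test agonist. […] Only paired experiments were used.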

[12] = biological target: Serotonin 3 (5-HT3) receptor (Rattus norvegicus) (UniProt P35563+Q9JJ16); test: Inhibition dose for 50 percent antagonism for 5-hydroxytryptamine 3 receptor in vivo in rats; assay type: functional, organism-based
Outline: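 Male Sprague-Dawley rats (500–550 g) under urethane (1 g/kg ip), with heart rate taken from the carotid pressure signal. 5-HT 4 μg/kg iv bolus every 15 min elicited von Bezold-Jarisch bradycardia. […] ID50 by Litchfield-Wilcoxon.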

Rattus norvegicus [13] = test: The compound was evaluated for the percentage increase in gastric emptying for a dose of 10 mg/kg perorally in rat.; assay type: functional, Stomach; details: route oral; outline: as §1
Rattus norvegicus [14] = test: The compound was evaluated for the percentage increase in gastric emptying for a dose of 5 mg/kg perorally in rat.; assay type: functional, Stomach; details: route oral; outline: as §1
Rattus norvegicus [15] = organism: Rattus norvegicus; test: Agonist potency in rat isolated esophageal tunica muscularis mucose.; assay type: functional; outline: as §2
Rattus norvegicus [16] = test: The compound was evaluated for the percentage increase in gastric emptying for a dose of 7.5 mg/kg perorally in rat.; assay type: functional, Stomach; details: route oral; outline: as §1
[17] = biological target: T1, Serotonin 1 (5-HT1) receptor; test: The compound was evaluated for the binding affinity towards 5-hydroxytryptamine 1 using [3H]5-HT as radioligand; assay type: protein assay
Outline: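 Membranes were resuspended with 0.1% ascorbic acid and 10 μM pargyline. Incubated with 0.3 nM [3H]-5-HT and varying test concentrations at 37 °C for 10 min, then filtered and counted by scintillation.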

Rattus norvegicus [18] = test: The compound was evaluated for the percentage increase in gastric emptying for a dose of 1 mg/kg perorally in rat; assay type: functional, Stomach; details: route oral; outline: as §1
Rattus norvegicus [19] = organism: Rattus norvegicus; test: (§3) The compound was evaluated for the value in rat isolated esophageal tunica muscularis mucose; parameters: species or system Esophagus muscularis mucosa
Outline: (§4)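 Rat oesophageal tunica muscularis mucosae was isolated by removing the muscularis propria. Strips were held in Tyrode's solution (pH 7.4) at 37 °C, aerated with 95% O2/5% CO2, under 250 mg tension, and equilibrated 60 min. Relaxation of carbachol-induced contraction was measured. Paired concentration-effect curves were run in the same preparation, first to 5-HT, then to the test agonist. ECR = IC40 test agonist/IC40 5-HT. Mean of 8 experiments.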

Rattus norvegicus [20] = organism: Rattus norvegicus; test: Ability of compounds to relax oesophagus expressed as equipotent concentration ratio (ECR) where ECR = IC40 test agonist / IC40 5-HT; assay type: functional; outline: as §4
Rattus norvegicus [21] = organism: Rattus norvegicus; test: as §3; assay type: functional; outline: as §4
Rattus norvegicus [22] = organism: Rattus norvegicus; test: The compound was evaluated for pEC50 of 5-HT in rat isolated esophageal tunica muscularis mucose; details: in vitro

Structure (SMILES): COc1cc(N)c(Cl)cc1C(=O)NC1CCN(CCCOc2ccc(F)cc2)CC1OC (stereo not given) [CISAPRIDE]
- Increase (Rattus norvegicus [1]): 59.5%
- EC50 (Rattus norvegicus [2]): 0.0589 µM
- Increase (Rattus norvegicus [3]): 67%
- Kb (Cavia porcellus [4]): 0.001 µM
- Increase (Rattus norvegicus [5]): 47.2%
- Intrinsic activity (Rattus norvegicus [6]): 0.92
- Inhibition (Cavia porcellus [7]): 98.1%

Structure (SMILES): c1ccc(CN2CCN(c3nc4ccccc4o3)CC2)cc1
- IC50 [8]: > 10 µM
- Increase (Rattus norvegicus [3]): 15.1%
- IC50 [9]: > 10 µM
- Inhibition (Rattus norvegicus [10]): 21.9%
- IC50 (D(2) dopamine receptor): > 10 µM
- Inhibition (Cavia porcellus [7]): 48.8%

Structure (SMILES): c1ccc2sc(N3CCN(Cc4ccc5c(c4)OCO5)CC3)nc2c1
- Ratio [11]: 22
- IC50 [8]: > 10 µM
- ID50 [12]: 0.18 mg/kg
- Kb (Cavia porcellus [4]): 0.316 µM
- Increase (Rattus norvegicus [13]): 62.8%
- Increase (Rattus norvegicus [14]): 45%
- IC50 [9]: 0.95 µM
- EC50 (Rattus norvegicus [15]): 0.263 µM
- Inhibition (Rattus norvegicus [10]): 21.2%
- Intrinsic activity (Rattus norvegicus [6]): 0.91
- IC50 (D(2) dopamine receptor): > 10 µM
- Increase (Rattus norvegicus [16]): 43.3%
- Inhibition (Cavia porcellus [7]): 74.5%

Structure (SMILES): O=C(c1ccc(F)cc1)C1CCN(CCn2c(=O)[nH]c3ccccc3c2=O)CC1 [KETANSERIN]
- Inhibition (Rattus norvegicus [10]): 90%

Structure (SMILES): CCOc1ccccc1N1CCN(c2nc3ccccc3s2)CC1
- IC50 [17]: > 10 µM
- IC50 [9]: > 10 µM
- Inhibition (Rattus norvegicus [10]): 10.3%
- IC50 (D(2) dopamine receptor): > 10 µM
- Inhibition (Cavia porcellus [7]): -22.2%

Structure (SMILES): Clc1cccc(N2CCN(c3nc4ccccc4s3)CC2)c1
- IC50 [8]: > 10 µM
- IC50 [9]: > 10 µM
- IC50 (D(2) dopamine receptor): > 10 µM
- Inhibition (Cavia porcellus [7]): -21.9%

Structure (SMILES): Cc1nccn1CC1CCc2c(c3ccccc3n2C)C1=O (stereo not given) [ONDANSETRON]
- Increase (Rattus norvegicus [18]): 44.2%

Structure (SMILES): Oc1ccccc1N1CCN(c2nc3ccccc3s2)CC1
- IC50 [8]: > 10 µM
- Increase (Rattus norvegicus [3]): -14.2%
- IC50 [9]: > 10 µM
- Inhibition (Rattus norvegicus [10]): 49.3%
- IC50 (D(2) dopamine receptor): > 10 µM
- Inhibition (Cavia porcellus [7]): 40.8%

Structure (SMILES): Cc1[nH]c2ccc(O)cc2c1CCN
- CL (Rattus norvegicus [19]): 4.9%
- Intrinsic activity (Rattus norvegicus [6]): 1
- Ratio (Rattus norvegicus [20]): 643

Structure (SMILES): COc1ccccc1N1CCN(c2nc3ccccc3o2)CC1
- IC50 [8]: > 10 µM
- IC50 [9]: > 10 µM
- Inhibition (Rattus norvegicus [10]): 14.7%
- IC50 (D(2) dopamine receptor): > 10 µM
- Inhibition (Cavia porcellus [7]): 25.6%

Structure (SMILES): Oc1ccccc1N1CCN(c2nc3ccccc3o2)CC1
- IC50 [8]: > 10 µM
- Increase (Rattus norvegicus [3]): -30.2%
- IC50 [9]: > 10 µM
- Inhibition (Rattus norvegicus [10]): 29.1%
- IC50 (D(2) dopamine receptor): > 10 µM
- Inhibition (Cavia porcellus [7]): 46.1%

Structure (SMILES): CCN(CC)CCNC(=O)c1cc(Cl)c(N)cc1OC [METOCLOPRAMIDE]
- Increase (Rattus norvegicus [3]): 37.1%

Structure (SMILES): c1ccc2oc(N3CCN(Cc4ccc5c(c4)OCO5)CC3)nc2c1
- IC50 [8]: > 10 µM
- Increase (Rattus norvegicus [3]): 23.1%
- IC50 [9]: > 10 µM
- Inhibition (Rattus norvegicus [10]): 19.4%
- IC50 (D(2) dopamine receptor): > 10 µM
- Inhibition (Cavia porcellus [7]): 55.8%

Structure (SMILES): COc1ccccc1N1CCN(c2nc3ccccc3s2)CC1
- IC50 [8]: > 10 µM
- Increase (Rattus norvegicus [3]): -27.5%
- IC50 [9]: > 10 µM
- Inhibition (Rattus norvegicus [10]): 7.1%
- IC50 (D(2) dopamine receptor): > 10 µM
- Inhibition (Cavia porcellus [7]): 43%

Structure (SMILES): c1ccc(CN2CCN(c3nc4ccccc4s3)CC2)cc1
- IC50 [8]: > 0.00001 M
- Increase (Rattus norvegicus [3]): 44.6%
- ID50 [12]: 0.16 mg/kg
- Kb (Cavia porcellus [4]): 0.501 µM
- IC50 [9]: 0.033 µM
- Inhibition (Rattus norvegicus [10]): 14.8%
- IC50 (D(2) dopamine receptor): > 10 µM
- Inhibition (Cavia porcellus [7]): 74.4%

Structure (SMILES): NCCc1c[nH]c2ccc(O)cc12 [SEROTONIN]
- Intrinsic activity (Rattus norvegicus [21]): 1
- pEC50 (Rattus norvegicus [22]): 7.91
